Experimental data as given in ChEMBL document CHEMBL1158795 (J Nat Prod, 2005).
The source made the active and inactive calls. No cut-off for these calls is given here.

What was measured:
[1] = target: Aryl hydrocarbon receptor nuclear translocator (Homo sapiens) (UniProt P27540); assay: Inhibition of hypoxia-induced HIF1beta activation in human T47D cells at 10 uM after 4 hrs by Western blotting; type: cell-based
In short: (§1)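 T47D cells exposed to compound 30 min, then hypoxia (1% O2/94% N2/5% CO2) 4 h. Nuclear extracts prepared; HIF-1α probed by Western blot with monoclonal antibody, membrane stripped and reprobed for HIF-1β with monoclonal anti-HIF-1β antibody.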

[2] = target: T1, Hypoxia inducible factors; HIF-1-alpha, HIF-2-alpha (Homo sapiens, UniProt Q16665+Q99814); assay: Inhibition of hypoxia-induced HIF1 activation in human T47D cells upto 10 uM by luciferase reporter gene assay; type: cell-based
In short: (§2)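 T47D cells transiently co-transfected with pTK-HRE3-luc and pRL-TK control, preincubated with compounds 30 min at 37 °C, then hypoxia (1% O2/94% N2/5% CO2) 16 h. Firefly luciferase activity normalized to Renilla, expressed as % inhibition versus induced control. Representative experiment, quadruplicate.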

[3] = target: T1, Hypoxia inducible factors; HIF-1-alpha, HIF-2-alpha; assay: Inhibition of hypoxia-induced HIF1 activation in human T47D cells upto 30 uM after 16 hrs by luciferase reporter gene assay; type: cell-based; in short: as §2
T47D [4] = assay: Inhibition of hypoxia-induced secreted VEGF expression in human T47D cells at 0.3 uM after 16 by ELISA; type: functional, cell-based
In short: (§3)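 T47D cells given compound before hypoxia (1% O2, 16 h). Secreted VEGF protein in conditioned media measured by modified human VEGF ELISA and compared with normoxic control level.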

T47D [5] = assay: Inhibition of hypoxia-induced secreted VEGF expression in human T47D cells at 1 uM after 16 by ELISA; type: functional, cell-based; in short: as §3
[6] = target: Aryl hydrocarbon receptor nuclear translocator (Homo sapiens) (UniProt P27540); assay: Inhibition of hypoxia-induced HIF1beta activation in human T47D cells at 0.3 uM after 4 hrs by Western blotting; type: cell-based; in short: as §1
T47D [7] = assay: Inhibition of hypoxia-induced VEGF expression in human T47D cells at 10 uM after 16 hrs by ELISA; type: cell-based
In short: (§4)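 T47D cells given compound for 30 min before hypoxia (1% O2) for 16 h. VEGF protein in cell lysates measured by ELISA, normalized to cellular protein. Representative experiment in triplicate; significance p < 0.05 versus untreated control.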

[8] = Inhibition of luciferase expression in TNT T7 coupled reticulocyte lysate system at 10 uM; type: functional
In short: (§5)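 Cell-free luciferase expression from Luciferase T7 Control DNA using TNT T7 coupled reticulocyte lysate transcription/translation. Compounds present during reaction; luciferase activity expressed as percentage of untreated control.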

T47D [9] = assay: Inhibition of hypoxia-induced secreted VEGF expression in human T47D cells at 10 uM after 16 by ELISA relative to normoxic control; type: functional; in short: as §3
[10] = target: T1, Hypoxia inducible factors; HIF-1-alpha, HIF-2-alpha; assay: Inhibition of hypoxia-induced HIF1 activation in human HeLa cells by luciferase reporter gene assay; type: cell-based
T47D [11] = assay: Inhibition of hypoxia-induced VEGF expression in human T47D cells at 0.3 uM after 16 hrs by ELISA; type: cell-based; in short: as §4
[12] = Inhibition of luciferase expression in TNT T7 coupled reticulocyte lysate system at 0.3 uM; type: functional; in short: as §5
T47D [13] = assay: Inhibition of VEGF protein expression in human T47D cells at 0.3 uM; type: functional
In short: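 T47D breast carcinoma cells in DMEM/F12 with 10% FBS, 37 °C. Compound added 30 min before hypoxia (1% O2/94% N2/5% CO2, 16 h). Cell lysate VEGF measured by ELISA and normalised to cellular protein. Secreted VEGF in conditioned medium measured by modified ELISA. Compared with untreated control; one representative experiment in triplicate; significance p < 0.05.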

T47D [14] = assay: Inhibition of hypoxia-induced secreted VEGF expression in human T47D cells at 3 uM after 16 by ELISA relative to normoxic control; type: functional; in short: as §3
T47D [15] = assay: Inhibition of hypoxia-induced VEGF expression in human T47D cells at 3 uM after 16 hrs by ELISA; type: cell-based; in short: as §4
[16] = target: T1, Hypoxia inducible factors; HIF-1-alpha, HIF-2-alpha; assay: Inhibition of hypoxia-induced HIF1 activation in human T47D cells after 16 hrs by luciferase reporter gene assay; type: cell-based
T47D [17] = assay: Inhibition of hypoxia-induced VEGF expression in human T47D cells at 1 uM after 16 hrs by ELISA; type: cell-based; in short: as §4

Sequence of Aryl hydrocarbon receptor nuclear translocator (Homo sapiens) (P27540 whole entry): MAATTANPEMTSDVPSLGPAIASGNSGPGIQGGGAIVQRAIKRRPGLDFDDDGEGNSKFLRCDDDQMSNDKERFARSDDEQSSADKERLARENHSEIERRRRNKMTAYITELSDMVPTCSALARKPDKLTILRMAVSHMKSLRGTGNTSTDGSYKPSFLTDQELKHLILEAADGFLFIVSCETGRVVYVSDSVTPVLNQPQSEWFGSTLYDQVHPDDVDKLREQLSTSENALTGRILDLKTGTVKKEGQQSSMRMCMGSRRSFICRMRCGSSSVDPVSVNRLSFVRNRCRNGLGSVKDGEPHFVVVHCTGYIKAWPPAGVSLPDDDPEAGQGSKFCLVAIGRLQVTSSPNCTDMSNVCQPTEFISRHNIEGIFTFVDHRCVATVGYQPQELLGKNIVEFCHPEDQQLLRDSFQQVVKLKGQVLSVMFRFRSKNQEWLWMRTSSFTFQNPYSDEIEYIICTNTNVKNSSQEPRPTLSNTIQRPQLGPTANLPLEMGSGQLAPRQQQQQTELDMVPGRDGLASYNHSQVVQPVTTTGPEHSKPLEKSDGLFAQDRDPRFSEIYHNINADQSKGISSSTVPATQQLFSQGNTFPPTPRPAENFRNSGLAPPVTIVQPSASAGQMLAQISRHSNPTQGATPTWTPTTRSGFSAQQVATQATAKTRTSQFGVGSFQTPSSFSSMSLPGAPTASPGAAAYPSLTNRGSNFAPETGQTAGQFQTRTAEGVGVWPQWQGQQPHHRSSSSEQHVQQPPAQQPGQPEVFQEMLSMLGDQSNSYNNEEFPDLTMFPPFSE

Structure (SMILES) | Activity [1] | Activity [2] | Activity [3] | Activity (T47D [4]) | Activity (T47D [5]) | Activity [6] | Activity (T47D [7]) | Activity [8] | inhibition at 10 µM (T47D [9]) [%] | IC50 [10] [nM] | inhibition (T47D [11]) [%] | Activity [12] | Activity (T47D [13]) [pg/mL] | inhibition at 3 µM (T47D [14]) [%] | Activity (T47D [15]) | IC50 [16] [nM] | inhibition (T47D [17]) [%]
CC[C@H]1CN2CCc3cc(OC)c(OC)cc3[C@@H]2C[C@@H]1C[C@@H]1NCCc2cc(O)c(O)cc21 | inactive | inactive | inactive | inactive | Active | inactive |  |  |  |  |  |  |  |  |  |  | 
C[C@@H]1C[C@@H]([C@H](O)CC2CC(=O)NC(=O)C2)C(=O)[C@@H](C)C1 [CYCLOHEXIMIDE] | inactive |  |  | inactive |  | inactive | Active | Active | 43 | 36 |  |  |  |  |  |  | 
CC[C@H]1CN2CCc3cc(OC)c(OC)cc3[C@@H]2C[C@@H]1C[C@H]1NCCc2cc(OC)c(OC)cc21 [EMETINE] | inactive |  |  | Active |  | inactive |  | Active |  |  | 69 | inactive | 58.8 |  |  |  | 
CC[C@H]1CN2CCc3cc(OC)c(OC)cc3[C@@H]2C[C@@H]1C[C@@H]1NCCc2cc(O)c(OC)cc21 [ISOCEPHAELINE] | inactive |  |  | inactive |  | inactive |  |  |  |  |  |  |  | 69 | Active | 1100 | 
CC[C@H]1CN2CCc3cc(O)c(OC)cc3[C@@H]2C[C@@H]1C[C@@]1(O)NCCc2cc(O)c(OC)cc21 [KLUGINE] | inactive |  |  | inactive | Active | inactive |  | Active |  |  |  | inactive |  |  |  | 200 | 56
